Screening data (PubChem)
Most compounds without a hit are left out; they make up all but 2.8% or so of the library.
MC4R antagonist = MC4R antagonists of cAMP signaling, primary screen, cell-based, TR-FRET, antagonist arm of biased-ligand search; Melanocortin receptor 4 (Homo sapiens), P32245; MC4R-expressing cells, MTII-stimulated cAMP, LANCE TR-FRET; inhibition, % at 6.5 µM; 360,000 tested, 0.48% active; AID 540295, 2011;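 active = inhibition above its plate's cutoff, the mean of tested wells on that plate plus 3 SD, cut at about 29% in these data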;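 also: 0% = Melanotan II alone and 100% = Melanotan II plus saturating MCL0020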
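Assay system: U2OS cells stably expressing human melanocortin 4 receptor (MC4R) / Dosing: 6.5 µM / Timing: compound 30 min, challenge 1 h, detection 1 h / Measured by: Eu-cAMP/anti-cAMP TR-FRET, emission 671 nm / Replicates: singlicate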
MC4R ag barr = MC4R agonists recruiting beta-arrestin, primary screen, cell-based, luminescence, agonist arm of biased-ligand search | U2OS MC4R beta-arrestin complementation; percent of melanotan II response, DMSO zero | activation, % at 8.9 µM | 360,000 tested, 0.98% active | AID 540308, 2011;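 active = activation above a per-plate cutoff, the mean activation of sample wells on that plate plus 3 SD, cut at about 8% in these data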
EBI2 antag = EBI2 receptor antagonists, beta-arrestin recruitment, primary screen, cell-based, luminescence, 7a,25-OHC stimulation, uHTS; 7a,25-OHC stimulated; inhibition, % at 5 µM; 360,000 tested, 0.81% active; in the data active = inhibition above about 38%;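 also: enzyme fragment complementation signal reports receptor beta-arrestin coupling in cells; 0% = agonist plus DMSO wells and 100% = wells without agonist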
Target sequence (P32249 whole entry, looked up, the tested form may be a part): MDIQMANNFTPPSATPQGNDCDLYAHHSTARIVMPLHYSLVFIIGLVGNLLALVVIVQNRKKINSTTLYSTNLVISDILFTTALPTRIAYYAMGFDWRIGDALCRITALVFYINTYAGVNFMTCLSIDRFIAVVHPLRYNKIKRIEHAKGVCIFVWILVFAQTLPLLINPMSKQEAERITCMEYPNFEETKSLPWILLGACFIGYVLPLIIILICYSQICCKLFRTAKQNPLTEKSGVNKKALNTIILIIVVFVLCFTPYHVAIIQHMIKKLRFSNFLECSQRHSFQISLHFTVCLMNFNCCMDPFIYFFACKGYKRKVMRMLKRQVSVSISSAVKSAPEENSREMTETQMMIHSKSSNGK
m5-HT2A agonist = mouse Htr2a agonists via beta-arrestin recruitment, primary screen, cell-based, luminescence | 5-hydroxytryptamine receptor 2A (Mus musculus), P35363 | CHO-K1 mHTR2A beta-arrestin complementation; percent of 30 µM serotonin response | activation, % at 7.6 µM | 360,000 tested, 0.66% active | AID 624169, 2012;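 active = activation above a run cutoff, the mean activation of all tested compounds plus 3 SD, cut at about 14% in these data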;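 also: 0% = plate median of compound wells and 100% = 30 µM serotonin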
U2OS cAMP counter = nonselective cAMP signaling inhibitors, parental cells, counter-screen for MC4R biased antagonist project, cell-based, TR-FRET, U2OS, forskolin, triplicate; shares compounds with MC4R antagonist; LANCE TR-FRET; inhibition, % at 6.5 µM; 1,600 tested, 26% active; AID 602193, 2012;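 active = mean inhibition over triplicates above the low-control well mean plus 3 SD, set per campaign, cut at about 13% in these data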;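 also: signal is single emission at 671 nm which falls as cellular cAMP rises; 0% = forskolin-stimulated wells and 100% = buffer without forskolin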
MC4R cAMP antag = MC4R cAMP antagonists, retest, confirmation, cell-based, TR-FRET. AID 602195, 2012. shares compounds with MC4R antagonist. 1,600 tested, 27% active. inhibition, % at 6.5 µM. MC4R-expressing cells, MTII-stimulated cAMP; in the data active = inhibition above about 29%;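 also: 0% = agonist stimulated wells alone and 100% = agonist stimulated wells plus saturating reference antagonist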
OPRM1 ag = OPRM1 agonists via beta-arrestin recruitment, confirmation, counter-screen for mouse HTR2A agonist project, cell-based, luminescence, single concentration; shares compounds with m5-HT2A agonist; U2OS OPRM1 beta-arrestin PathHunter; DMSO 0%, DAMGO 9.3 µM 100%; activation, % at 9.3 µM; 2,300 tested, 5.3% active; AID 624380, 2012;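 active = mean activation above the mean of DMSO-only wells plus 3 SD, cut at about 0.5% in these data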
m5-HT2A ag conf = mouse HTR2A agonists, beta-arrestin recruitment, confirmation, cell-based, luminescence, CHO-K1 PathHunter, triplicate. shares compounds with m5-HT2A agonist. DMSO 0%, 30 µM serotonin 100%. activation, % at 7.6 µM. 2,300 tested, 19% active;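 active = mean activation across triplicates above the hit threshold derived in the original primary screen, cut at about 15% in these data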
EBI2 antag conf = EBI2 antagonist hit retest, beta-arrestin, confirmation, cell-based, single concentration, luminescence, 7a,25-OHC stimulation; shares compounds with EBI2 antag; 7a,25-OHC antagonism; inhibition, % at 5 µM; 2,400 tested, 29% active; AID 651997, 2013;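 active = inhibition of at least 50%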
EBI2 agonist = EBI2 agonist activity of antagonist hits, confirmation, counter-screen for EBI2 antagonist project, cell-based, single concentration, agonist mode, luminescence. shares compounds with EBI2 antag. EBI2-expressing cells, 60 min; 0% vehicle, 100% 7α,25-dihydroxycholesterol control. activation, % at 5 µM. 2,400 tested, under 10 active. AID 652000, 2013;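 active = activation of at least 50%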
bGal counter = E. coli beta-galactosidase enzyme inhibition, confirmation, counter-screen for EBI2 antagonist project, biochemical, luminescence, single concentration; shares compounds with EBI2 antag; purified beta-galactosidase, luminescent Galacton Star, 15 min; inhibition, % at 5 µM; 2,400 tested, 1% active;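 active = replicate-average signal at least 3 plate SD below neutral wells, shown as high inhibition, flagging enzyme-inhibiting false positives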;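 also: 0% = DMSO wells with enzyme and 100% = wells lacking enzyme; higher means stronger loss of beta-gal luminescence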
* hit, by the source's call.

CC(C(=O)Nc1ccccc1)N1C(=O)c2ccccc2C1=O (stereo not given) was read as MC4R antagonist -4.0, MC4R ag barr -0.1, EBI2 antag -5.3 and m5-HT2A agonist 7.2.
`CCOC(=O)c1ccc(NC(=O)CSCC(=O)OCC(=O)c2ccccc2)cc1` gave MC4R antagonist 36.4*, MC4R ag barr 1.6, EBI2 antag 13.1, m5-HT2A agonist 14.9*, U2OS cAMP counter 8.3, MC4R cAMP antag 18.0, OPRM1 ag -0.2 and m5-HT2A ag conf -2.9.
Cc1ccc(C(=O)NCCNC(=O)c2ccc(C)o2)o1 was read as MC4R antagonist -0.1, MC4R ag barr -2.8, EBI2 antag -8.4 and m5-HT2A agonist -3.7.
COc1cccc(CNC(=O)[C@@H]2CCCN2)c1 was read as EBI2 antag -5.1 and m5-HT2A agonist 1.8.
`Cc1ccc(NC(=O)C2CCC(=O)N2C(=O)OCc2ccccc2)cc1` (stereo not given) gave MC4R antagonist 4.3, MC4R ag barr -0.4, EBI2 antag -12.2 and m5-HT2A agonist -5.7.
`O=C(COc1ccc2ccccc2c1)N1CCN(C(=O)c2ccc([N+](=O)[O-])cc2)CC1` gave MC4R antagonist 31.8*, MC4R ag barr 0.3, EBI2 antag 94.4*, m5-HT2A agonist -2.4, U2OS cAMP counter 2.3, MC4R cAMP antag 6.9, EBI2 antag conf 76.3*, EBI2 agonist -1.5 and bGal counter -2.0.
`Cc1noc(C)c1CN1C(=O)c2cccc([N+](=O)[O-])c2C1=O` gave MC4R antagonist 30.2*, MC4R ag barr -0.3, EBI2 antag 0.3, m5-HT2A agonist 14.4*, U2OS cAMP counter 0.8, MC4R cAMP antag -10.1, OPRM1 ag -0.2 and m5-HT2A ag conf -0.3.
Screening O=C(Nc1ccc(Cl)c(S(=O)(=O)N2CCCC2)c1)c1cc(=O)[nH]c2ccccc12 returned MC4R antagonist -2.0, MC4R ag barr -1.5, EBI2 antag -2.4 and m5-HT2A agonist -5.8.
